# From ChEMBL document CHEMBL3286116, “Synthesis, biological evaluation and structure-activity correlation study of a series of imidazol-based compounds as Candida albicans inhibitors” (Eur J Med Chem, 2014)
# What was measured:
# Assay type in all cases: functional
# Candida albicans [1] = assay: Antifungal activity against Candida albicans ATCC 90028 after 48 hrs by CLSI broth microdilution method; conditions: ATCC 90028, 48 h
# Summary of the method: (§1)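 Yeast CLSI broth microdilution (M27-A3). Compounds dissolved in DMSO at 100× the top test concentration, then diluted as serial two-fold dilutions in RPMI 1640 to final 0.125–64. Inoculum was 1.0–1.5 × 10^3 cells mL−1, incubated at 35 °C and read for growth at 48 h. MIC is the lowest concentration giving ≥50% growth inhibition versus growth control. Reported as the median of five replicates and as the geometric mean.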
# Candida albicans [2] = assay: Antifungal activity against Candida albicans ATCC 20891 after 48 hrs by CLSI broth microdilution method; conditions: ATCC 20891, 48 h; summary of the method: as §1
# Candida albicans [3] = assay: Antifungal activity against Candida albicans PMC 1011 after 48 hrs by CLSI broth microdilution method; conditions: PMC 1011, 48 h; summary of the method: as §1
# Pichia kudriavzevii [4] = assay: Antifungal activity against Candida krusei DSM 6128 after 48 hrs by CLSI broth microdilution method; conditions: DSM 6128, 48 h; summary of the method: as §1
# Pichia kudriavzevii [5] = assay: Antifungal activity against Candida krusei PMC 0613 after 48 hrs by CLSI broth microdilution method; conditions: PMC 0613, 48 h; summary of the method: as §1
# Candida tropicalis [6] = assay: Antifungal activity against Candida tropicalis PMC 0910 after 48 hrs by CLSI broth microdilution method; conditions: PMC 0910, 48 h; summary of the method: as §1
# Candida tropicalis [7] = assay: Antifungal activity against Candida tropicalis DSM 11953 after 48 hrs by CLSI broth microdilution method; conditions: DSM 11953, 48 h; summary of the method: as §1
# Candida parapsilosis [8] = assay: Antifungal activity against Candida parapsilosis DSM 11224 after 48 hrs by CLSI broth microdilution method; conditions: Lodderomyces parapsilosis, DSM 11224, 48 h; summary of the method: as §1
# Candida parapsilosis [9] = assay: Antifungal activity against Candida parapsilosis ATCC 22019 after 48 hrs by CLSI broth microdilution method; conditions: Lodderomyces parapsilosis, ATCC 22019, 48 h; summary of the method: as §1
# Nakaseomyces glabratus [10] = assay: Antifungal activity against Candida glabrata PMC 0805 after 48 hrs by CLSI broth microdilution method; conditions: PMC 0805, 48 h; summary of the method: as §1
# Nakaseomyces glabratus [11] = assay: Antifungal activity against Candida glabrata PMC 0807 after 48 hrs by CLSI broth microdilution method; conditions: PMC 0807, 48 h; summary of the method: as §1
# Cryptococcus neoformans [12] = assay: Antifungal activity against Cryptococcus neoformans PMC 2123 after 72 hrs by CLSI broth microdilution method; conditions: PMC 2123, 72 h
# Summary of the method: (§2)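 Cryptococcus neoformans tested by CLSI broth microdilution in RPMI 1640, with serial two-fold dilutions from DMSO stocks at 100× the top concentration, final 0.125–64. Inoculum was 1.0–1.5 × 10^3 cells mL−1 at 35 °C, with growth read at 72 h. MIC is the lowest concentration with ≥50% growth inhibition versus control. Median of five replicates, plus geometric mean.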
# Cryptococcus neoformans [13] = assay: Antifungal activity against Cryptococcus neoformans PMC 2136 after 72 hrs by CLSI broth microdilution method; conditions: PMC 2136, 72 h; summary of the method: as §2
# Cryptococcus neoformans [14] = assay: Antifungal activity against Cryptococcus neoformans PMC 2115 after 72 hrs by CLSI broth microdilution method; conditions: PMC 2115, 72 h; summary of the method: as §2
# Cryptococcus neoformans [15] = assay: Antifungal activity against Cryptococcus neoformans PMC 2103 after 72 hrs by CLSI broth microdilution method; conditions: PMC 2103, 72 h; summary of the method: as §2
# Cryptococcus neoformans [16] = assay: Antifungal activity against Cryptococcus neoformans PMC 2107 after 72 hrs by CLSI broth microdilution method; conditions: PMC 2107, 72 h; summary of the method: as §2
# Cryptococcus neoformans [17] = assay: Antifungal activity against Cryptococcus neoformans PMC 2102 after 72 hrs by CLSI broth microdilution method; conditions: PMC 2102, 72 h; summary of the method: as §2
# Cryptococcus neoformans [18] = assay: Antifungal activity against Cryptococcus neoformans DSM 11959 after 72 hrs by CLSI broth microdilution method; conditions: DSM 11959, 72 h; summary of the method: as §2
# Cryptococcus neoformans [19] = assay: Antifungal activity against Cryptococcus neoformans PMC 2111 after 72 hrs by CLSI broth microdilution method; conditions: PMC 2111, 72 h; summary of the method: as §2
# [20] = test system: Trichophyton mentagrophytes; assay: Antifungal activity against Trichophyton mentagrophytes DSM 4870 after 72 hrs by CLSI broth microdilution method; conditions: DSM 4870, 72 h
# Summary of the method: (§3)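 Dermatophytes tested by CLSI broth microdilution for filamentous fungi (M38-A2). Serial two-fold dilutions of DMSO-dissolved compound in RPMI 1640, final 0.125–64. Inoculum was 0.4–5 × 10^4 CFU mL−1, incubated at 35 °C and read at 72 h. MIC80 is the lowest concentration giving ≥80% growth inhibition versus growth control. Median of five replicates, plus geometric mean.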
# [21] = test system: Trichophyton mentagrophytes; assay: Antifungal activity against Trichophyton mentagrophytes PMC 6515 after 72 hrs by CLSI broth microdilution method; conditions: PMC 6515, 72 h; summary of the method: as §3
# [22] = test system: Trichophyton mentagrophytes; assay: Antifungal activity against Trichophyton mentagrophytes PMC 6531 after 72 hrs by CLSI broth microdilution method; conditions: PMC 6531, 72 h; summary of the method: as §3
# [23] = test system: Trichophyton mentagrophytes; assay: Antifungal activity against Trichophyton mentagrophytes PMC 6509 after 72 hrs by CLSI broth microdilution method; conditions: PMC 6509, 72 h; summary of the method: as §3
# [24] = test system: Trichophyton mentagrophytes; assay: Antifungal activity against Trichophyton mentagrophytes PMC 6503 after 72 hrs by CLSI broth microdilution method; conditions: PMC 6503, 72 h; summary of the method: as §3
# [25] = test system: Trichophyton mentagrophytes; assay: Antifungal activity against Trichophyton mentagrophytes PMC 6552 after 72 hrs by CLSI broth microdilution method; conditions: PMC 6552, 72 h; summary of the method: as §3
# Nannizzia gypsea [26] = assay: Antifungal activity against Microsporum gypseum PMC 7303 after 72 hrs by CLSI broth microdilution method; conditions: PMC 7303, 72 h; summary of the method: as §3
# Nannizzia gypsea [27] = assay: Antifungal activity against Microsporum gypseum PMC 7331 after 72 hrs by CLSI broth microdilution method; conditions: PMC 7331, 72 h; summary of the method: as §3
# Nannizzia gypsea [28] = assay: Antifungal activity against Microsporum gypseum DSM 3824 after 72 hrs by CLSI broth microdilution method; conditions: DSM 3824, 72 h; summary of the method: as §3
# Candida albicans [29] = assay: Antifungal activity against Candida albicans PMC 1040R after 48 hrs by CLSI broth microdilution method; summary of the method: as §1
# Candida albicans [30] = assay: Antifungal activity against Candida albicans PMC 1041R after 48 hrs by CLSI broth microdilution method; summary of the method: as §1
# Nakaseomyces glabratus [31] = assay: Antifungal activity against Candida glabrata PMC 0850R after 48 hrs by CLSI broth microdilution method; summary of the method: as §1
# Nakaseomyces glabratus [32] = assay: Antifungal activity against Candida glabrata PMC 0851R after 48 hrs by CLSI broth microdilution method; summary of the method: as §1
# Nakaseomyces glabratus [33] = assay: Antifungal activity against Candida glabrata PMC 0852R after 48 hrs by CLSI broth microdilution method; summary of the method: as §1
# Nakaseomyces glabratus [34] = assay: Antifungal activity against Candida glabrata PMC 0853R after 48 hrs by CLSI broth microdilution method; summary of the method: as §1
# Candida albicans [35] = assay: Antifungal activity against Candida albicans PMC 1042R after 48 hrs by CLSI broth microdilution method; summary of the method: as §1
# Candida albicans [36] = assay: Ratio of fluconazole MIC to compound MIC for Candida albicans PMC 1040R after 48 hrs by CLSI broth microdilution method
# Candida albicans [37] = assay: Ratio of fluconazole MIC to compound MIC for Candida albicans PMC 1041R after 48 hrs by CLSI broth microdilution method
# Nakaseomyces glabratus [38] = assay: Ratio of fluconazole MIC to compound MIC for Candida glabrata PMC 0850R after 48 hrs by CLSI broth microdilution method
# Nakaseomyces glabratus [39] = assay: Ratio of fluconazole MIC to compound MIC for Candida glabrata PMC 0851R after 48 hrs by CLSI broth microdilution method
# Nakaseomyces glabratus [40] = assay: Ratio of fluconazole MIC to compound MIC for Candida glabrata PMC 0852R after 48 hrs by CLSI broth microdilution method
# Nakaseomyces glabratus [41] = assay: Ratio of fluconazole MIC to compound MIC for Candida glabrata PMC 0853R after 48 hrs by CLSI broth microdilution method
# Candida albicans [42] = assay: Ratio of fluconazole MIC to compound MIC for Candida albicans PMC 1042R after 48 hrs by CLSI broth microdilution method
# Candida albicans [43] = assay: Antifungal activity against Candida albicans ATCC 24433 after 48 hrs by CLSI broth microdilution method; conditions: ATCC 24433, 48 h; summary of the method: as §1
# Candida albicans [44] = assay: Antifungal activity against Candida albicans ATCC 3153 after 48 hrs by CLSI broth microdilution method; conditions: ATCC 3153, 48 h; summary of the method: as §1
# Candida albicans [45] = assay: Antifungal activity against Candida albicans ATCC 10231 after 48 hrs by CLSI broth microdilution method; conditions: ATCC 10231, 48 h; summary of the method: as §1
# Candida albicans [46] = assay: Antifungal activity against Candida albicans ATCC 76615 after 48 hrs by CLSI broth microdilution method; conditions: ATCC 76615, 48 h; summary of the method: as §1
# Candida albicans [47] = assay: Antifungal activity against Candida albicans ATCC 10261 after 48 hrs by CLSI broth microdilution method; conditions: ATCC 10261, 48 h; summary of the method: as §1
structure (smiles),measurement,setting,value
O=C(O[C@H](Cn1ccnc1)c1ccc(Cl)cc1)N1CCN(c2ccc(Cl)cc2)CC1,MIC50,Candida albicans [1],0.125 µg/mL
same,MIC50,Candida albicans [2],0.25 µg/mL
same,MIC50,Candida albicans [3],0.125 µg/mL
same,MIC50,Pichia kudriavzevii [4],4 µg/mL
same,MIC50,Pichia kudriavzevii [5],0.5 µg/mL
same,MIC50,Candida tropicalis [6],2 µg/mL
same,MIC50,Candida tropicalis [7],4 µg/mL
same,MIC50,Candida parapsilosis [8],0.5 µg/mL
same,MIC50,Candida parapsilosis [9],0.5 µg/mL
same,MIC50,Nakaseomyces glabratus [10],0.5 µg/mL
same,MIC50,Nakaseomyces glabratus [11],4 µg/mL
same,MIC50,Cryptococcus neoformans [12],4 µg/mL
same,MIC50,Cryptococcus neoformans [13],4 µg/mL
same,MIC50,Cryptococcus neoformans [14],4 µg/mL
same,MIC50,Cryptococcus neoformans [15],4 µg/mL
same,MIC50,Cryptococcus neoformans [16],2 µg/mL
same,MIC50,Cryptococcus neoformans [17],4 µg/mL
same,MIC50,Cryptococcus neoformans [18],4 µg/mL
same,MIC50,Cryptococcus neoformans [19],2 µg/mL
same,MIC80,[20],16 µg/mL
same,MIC80,[21],4 µg/mL
same,MIC80,[22],8 µg/mL
same,MIC80,[23],8 µg/mL
same,MIC80,[24],2 µg/mL
same,MIC80,[25],1 µg/mL
same,MIC80,Nannizzia gypsea [26],1 µg/mL
same,MIC80,Nannizzia gypsea [27],1 µg/mL
same,MIC80,Nannizzia gypsea [28],8 µg/mL
same,MIC50,Candida albicans [29],32 µg/mL
same,MIC50,Candida albicans [30],4 µg/mL
same,MIC50,Nakaseomyces glabratus [31],4 µg/mL
same,MIC50,Nakaseomyces glabratus [32],8 µg/mL
same,MIC50,Nakaseomyces glabratus [33],4 µg/mL
same,MIC50,Nakaseomyces glabratus [34],4 µg/mL
same,MIC50,Candida albicans [35],1 µg/mL
same,Ratio,Candida albicans [36],10
same,Ratio,Candida albicans [37],10
same,Ratio,Nakaseomyces glabratus [38],10
same,Ratio,Nakaseomyces glabratus [39],10
same,Ratio,Nakaseomyces glabratus [40],10
same,Ratio,Nakaseomyces glabratus [41],10
same,Ratio,Candida albicans [42],10
same,MIC50,Candida albicans [43],0.25 µg/mL
same,MIC50,Candida albicans [44],0.25 µg/mL
same,MIC50,Candida albicans [45],0.5 µg/mL
same,MIC50,Candida albicans [46],0.5 µg/mL
same,MIC50,Candida albicans [47],0.5 µg/mL
